The list is not random: actives were taken first. Their share in the collection is about 4.9%.
NF-kB expr up = compounds increasing NF-kB expression in human neuronal cells; NF-kB reporter expression; stronger effect = higher value; fold change at 12.5 µM; 190,000 compounds, 1.6% hits; in the data active = fold change above about 3.3
STAT3 inh-1 = reduces IL-6 driven STAT3 reporter signal. U3A cells, IL-6 STAT3-luciferase reporter, luminescence; host cell line lacks STAT1. inhibition, % at 5.5 µM. 190,000 compounds, 0.89% hits;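 active = inhibition above the mean inhibition across all screened compounds plus 3 SD, cut at about 44% in these data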;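 also: 0% = DMSO only wells and 100% = 100 µM nifuroxazide control wells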
STAT3 activator = activators of IL-6 induced STAT3 signaling; U3A cells, IL-6 STAT3-luciferase reporter, luminescence; 100% = signal with IL-6 EC80 alone; activation (% of control), % at 5.6 µM; 190,000 compounds, 0.91% hits;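 active = activation above the screen-wide mean of compound activation plus 3 SD, cut at about 130% in these data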;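 also: 0% = background luminescence of wells with medium and substrate only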
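Detection: reporter luminescence signal / Assay system: STAT1-lacking human U3A cells, STAT3 luciferase reporter / Incubation: compound pre-incubation 1 h before IL-6, then 6 h stimulation at 37 °C / Control set: IL-6-only high control / Read-out: % activation relative to IL-6 control / Probe or stimulus: Interleukin-6, 33 ng/mL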
STAT1 inh = STAT1 signaling inhibition; AID 920; NIH 3T3 STAT1-luciferase reporter, IFN-gamma, luminescence; inhibition, % at 5.5 µM; 200,000 compounds, 0.35% hits;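 active = inhibition above a set limit, the mean inhibition across all tested compounds plus 3 SD, cut at about 34% in these data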;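 also: 0% = IFN-gamma with DMSO and 100% = IFN-gamma with 300 µM nifuroxazide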
APP 5'UTR act = activates APP 5'UTR luciferase reporter | SH-SY5Y APP 5'UTR luciferase reporter, luminescence; zero percent = DMSO vehicle wells | activation, % at 2 µM | 190,000 compounds, 1% hits | AID 1276;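 active = activation above a set limit, based on mean plus 3 SD of controls, cut at about 140% in these data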
STAT1 activator = STAT1 signaling activation | NIH 3T3 STAT1-luciferase reporter, IFN-gamma, luminescence; 100% = IFN-gamma alone, no compound | activation (% of control), % at 5.5 µM | 200,000 compounds, 2.6% hits;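 active = activation above the screen-wide mean activation plus 3 SD, cut at about 130% in these data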;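 also: raw ratio to IFN-gamma control signal so 100% means no change and 0% no light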
STAT3 inh-2 = confirmation of STAT3 signaling inhibitors | shares compounds with STAT3 inh-1 | inhibition, % at 5.7 µM | 1,200 compounds, 45% hits | U3A cells, IL-6 STAT3 luciferase reporter, luminescence; cell line lacks STAT1;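 active = inhibition above the hit cutoff computed for the primary STAT3 screen, cut at about 44% in these data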;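 also: 0% = IL-6 plus DMSO and 100% = IL-6 plus nifuroxazide control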
NFkB inh STAT3ct = NF-kappaB inhibition in STAT3 inhibitor counter-screen; shares compounds with STAT3 inh-1; HEK293T NF-kB luciferase reporter, TNF-alpha induced; inhibition, % at 5.7 µM; 1,200 compounds, 36% hits; AID 1308;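 active = inhibition above the mean of solvent-only control wells plus 3 SD, cutoff set per campaign, cut at about 13% in these data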;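 also: 0% = TNF-alpha with DMSO and 100% = TNF-alpha with MG high control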
STAT1 inh 2 = STAT1 inhibition in STAT3 inhibitor counter-screen | 1,200 compounds, 27% hits | AID 1317 | inhibition, % at 5.7 µM | NIH 3T3 STAT1-luciferase reporter, IFN-gamma induced, luminescence | shares compounds with STAT3 inh-1;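 active = inhibition above the mean plus 3 SD of solvent-only control wells, limit set per screening run, cut at about 16% in these data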;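 also: 0% = DMSO with IFN-gamma and 100% = nifuroxazide control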
* hit, by the source's call; . = not tested or not shown; ! = not active in a repeat.

SMILES | NF-kB expr up | STAT3 inh-1 | STAT3 activator | STAT1 inh | APP 5'UTR act | STAT1 activator | STAT3 inh-2 | NFkB inh STAT3ct | STAT1 inh 2
Cc1ccc2nc(-c3ccc(S(=O)(=O)N4CCOCC4)cc3)cn2c1 | 0.93 | 11.9 | 91.1 | -4.0 | -13.4 | 103.7 | . | . | .
O=C(CSc1nc2ccc(NC(=O)CSc3nnnn3-c3ccccc3)cc2s1)Nc1ccccc1 | 1.18 | 16.3 | 88.8 | -7.0 | 11.2 | 106.3 | . | . | .
CCOc1ccc(-n2c(-c3ccccc3)c[n+]3c2CCCCC3)cc1 | 0.52 | 74.5* | 37.1 | 28.8 | 11.9 | 73.8 | 76.4* | 2.5 | 24.5*
O=C1C(C=Nc2ccc(F)cc2)=C(O)c2ccccc21 | 7.14* | 50.9* | 58.8 | -51.0 | 148.0* | 148.6* | -31.1 | -57.4 | -213.2
Cc1cc(Cl)c(S(=O)(=O)N2CCN(c3ccc(F)cc3)CC2)cc1OCC(=O)NC1CCCCC1 | 0.87 | 88.4* | 27.3 | 17.7 | -40.9 | 83.8 | 84.6* | 35.1* | 9.6
O=C(CN1CCCCCCC1)Nc1cccc(Cl)c1Cl | 1.35 | -4.1 | 104.4 | -8.1 | 15.6 | 106.5 | . | . | .
COC(c1ccccc1)c1nnc(CCC(=O)N(C)CCCC2CCCC2)o1 (stereo not drawn) | 1.82 | -1.6 | 106.0 | -19.6 | 9.1 | 116.8 | . | . | .
Cn1ccnc1SCC(=O)Nc1cc(S(=O)(=O)N2CCOCC2)ccc1Cl | 0.89 | 2.6 | 101.8 | -4.0 | -6.8 | 103.6 | . | . | .
CC1=CCC2C(=O)N(c3ccc(OC(=O)c4ccco4)cc3)C(=O)C2C1 (stereo not drawn) | 1.31 | 5.5 | 99.9 | 1.6 | -14.1 | 97.2 | . | . | .
O=C1NC(c2ccc(Cl)cc2)=COc2ccccc21 | 1.04 | 6.6 | 97.8 | -9.4 | 13.6 | 108.4 | . | . | .
O=C(Nc1ccc2c(c1)OCO2)N1CCN(Cc2ccco2)CC1 | 2.12 | 44.7* | 67.3 | 6.8 | 100.8 | 93.0 | 9.1 | -11.1 | -2.1
O=C(O)CC12CC3CC(C1)CC(n1cncn1)(C3)C2 | 1.18 | 15.9 | 93.0 | 0.6 | 5.0 | 97.5 | . | . | .
Oc1ccc(N=Nc2ccc3c(c2)OCCO3)c2cccnc12 | 1.04 | 62.9* | 50.9 | 8.6 | -34.9 | 90.9 | -4.6 | -11.8 | -36.8
CC(C)n1cc(/C=C2\NC(=O)N(c3cccc(Cl)c3)C2=O)c2ccccc21 | 1.07 | -1.7 | 105.4 | 3.9 | -5.1 | 96.4 | . | . | .
O=C(NC1CCN(Cc2ccccc2)CC1)c1ccc2c(c1)[nH]c(=O)n2Cc1ccc(F)cc1 | 0.82 | 47.4* | 63.2 | 9.3 | -20.3 | 90.3 | 51.1* | 17.1* | 8.4
O=C(C1CCC(CNc2nc(=S)[nH]c3ccccc23)CC1)N1CCN(c2ccccn2)CC1 (stereo not drawn) | 0.9 | 50.4* | 58.4 | 9.8 | -0.6 | 91.1 | 52.5* | 7.9 | 34.7*
C=CCc1cc(C)ccc1OCCOCCn1ccnc1 | 1.11 | 2.7 | 95.8 | 4.0 | 10.8 | 96.4 | . | . | .
Nc1cc(-c2ccc(Br)cc2)nn1Cc1ccccc1 | 2.15 | 67.0* | 46.1 | -27.2 | 1.1 | 123.1 | 58.5* | 6.8 | -35.0
COc1ccc(Cl)cc1C(=O)NNC(=O)CN1C(=O)C2CC=CCC2C1=O (stereo not drawn) | 1.08 | 0.9 | 103.5 | 0.5 | 4.9 | 99.4 | . | . | .
Cc1ccccc1N=Nc1c(C)[nH]n(C(N)=S)c1=O | 1.18 | 9.9 | 91.5 | -7.7 | -7.6 | 106.9 | . | . | .
COc1ccc(C2CC(c3ccccc3)=NN2C(=O)COC(=O)c2nc3nccc(C)n3n2)cc1 (stereo not drawn) | 1.22 | -3.2 | 111.7 | -5.5 | 5.3 | 105.3 | . | . | .
O=C(Cn1cncc1-c1ccc([N+](=O)[O-])cc1)Nc1ccccc1F | 1.11 | 5.7 | 93.2 | 8.7 | 5.3 | 92.3 | . | . | .
COCCn1c(C)cc(C(=O)CSc2nnc3ccccn23)c1C | 0.67 | 74.5* | 42.5 | 31.1 | . | 71.9 | 21.2 | -0.5 | -31.7
CCN(CC)c1ccc(/C=C(\C#N)c2ccccn2)cc1 | 1.93 | 74.2* | 39.8 | 10.9 | 160.1* | 91.8 | 45.1* | 29.3* | -43.0
CCOC(=O)N1CCN(C(=O)CSCc2ccccc2)CC1 | 1.64 | -11.5 | 108.4 | -33.5 | 54.8 | 129.8* | . | . | .
SMILES | NF-kB expr up | STAT3 inh-1 | STAT3 activator | STAT1 inh | APP 5'UTR act | STAT1 activator | STAT3 inh-2 | NFkB inh STAT3ct | STAT1 inh 2
CC1C/C(=N\NC(=S)NC(C)C)CC(C)(C)C1 (stereo not drawn) | 1.65 | -3.8 | 104.2 | -7.4 | 15.4 | 105.5 | . | . | .
O=C(NC(=S)Nc1ccc(N2CCCCC2)c(Cl)c1)c1ccc2c(c1)OCCO2 | 0.68 | 64.2* | 51.6 | 4.3 | 58.1 | 96.2 | 66.0* | 21.5* | 4.5
O=C(Nc1ccc(N2CCN(C(=O)c3ccccc3)CC2)cc1)c1cc2ccccc2o1 | 0.74 | 63.4* | 49.7 | -0.2 | -20.1 | 100.2 | 58.7* | 13.9* | -5.3
Cc1cccc(C(=O)O/N=C2\CCCc3ccccc32)c1 | 1.81 | 16.2 | 95.6 | -1.2 | 4.0 | 101.1 | . | . | .
CCN(CC)c1ccc2cc(NC(=O)CCC(=O)O)c(=O)oc2c1 | 0.32 | 70.0* | 45.0 | 25.7 | -52.1 | 77.0 | 64.7* | 29.2* | 28.2*
CC(=O)c1c(C)[nH]c(C(=O)COc2cc(C)cc(C)c2)c1C | 0.88 | 44.2* | 66.3 | 12.4 | 9.4 | 89.0 | 35.6 | 6.8 | 12.3
O=C(/C=C/Nc1ccc(F)cc1)c1cccs1 | . | 51.3* | 64.0 | 22.0 | 160.3* | 80.2 | -7.0 | -11.5 | -75.3
CC(C)CN1C(=O)c2ccc(C(=O)Nc3ccncc3)cc2C1=O | 0.88 | 48.9* | 62.7 | 14.3 | -10.8 | 87.1 | 56.6* | 6.4 | 7.9
CC(C)Cn1c(N)c(C(=O)COC(=O)CCc2nc3ccccc3s2)c(=O)n(C)c1=O | 0.82 | 70.4* | 41.5 | 24.8 | -7.9 | 76.3 | 74.5* | 7.5 | 15.7
O=C(Nc1ccc(-c2ccc3nncn3n2)cc1)c1ccc(Br)o1 | 0.99 | 23.5 | 85.7 | 1.8 | -16.7 | 98.0 | . | . | .
Cc1csc(NC(=O)c2ccc3c(=O)n4c(nc3c2)CCCCC4)n1 | 1.95 | -0.9 | 102.7 | -23.2 | 148.3* | 120.8 | . | . | .
N=c1cc(C2(O)CCCCC2)n2c(nc3ccccc32)s1 | 4.09* | 61.3* | 49.3 | -3.8 | 184.9* | 114.1 | 35.5 | 1.3 | -70.4
O=C(Nc1ccncc1)c1ccc(-c2ccccc2)cc1 | 1.44 | 82.4* | 31.4 | 15.4 | 24.8 | 84.1 | 76.8* | 4.7 | 6.6
CC(=O)Nc1ccc(-c2csc(Nc3ccc(Cl)cn3)n2)cc1 | 1.25 | 52.5* | 59.7 | -19.6 | 28.5 | 117.9 | 46.1* | 5.0 | -17.5
